A short description of assay [1]: Her2 expression decrease, cell viability multiplex – SKBR3 breast tumor cells, AlphaScreen, ATP viability, primary screen (AID 461;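 active means Her2 level under about 52% in both replicate screens, with viability over 70% of control, limit read from the data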;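 on Her2 level: lower value means less Her2 protein in the cells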;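 on viability: percent of carrier control wells set as 100% viability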). The note with it: SKBR3 Her2 protein level, 18-24 h, measured here: SKBR3 viability, ATP luminescence, at 10 µM.
Assay [2] deals with Receptor tyrosine-protein kinase erbB-2 (Homo sapiens) (UniProt P04626). Described as above. Particulars: 18-24 h, at 10 µM, stronger effect = lower value.
Assay [3] is described as follows: reduced viability of SK-BR-3 breast cancer cells – cell-based, 24 h, human, pilot screen (AID 572;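 active means viability at or below 10% of carrier control in both of two separate runs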;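 further: compound exposure lasted between 18 and 24 h rather than exactly 24 h; 100% = carrier-treated control wells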). The note with it: SK-BR-3 viability, CellTiter-Glo luminescence, at 10 µM, stronger effect = lower value.
Assay [4] is described as follows: HUVEC growth inhibition – cell-based, human, primary screen (AID 575;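 active means viability at or below 30% in both replicate assays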;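 further: 100% = median of untreated cell wells with 0.1% DMSO on each plate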). The note with it: HUVEC proliferation, CellTiter-Glo luminescence, 72 h; at 10 µM; stronger effect = lower value. In a few lines: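 Assay system: primary human umbilical vein endothelial cells / Buffer or medium: endothelial basal medium with 2% FBS plus growth supplements / Compound dosing: one dose, 10 µM final, 0.1% DMSO / Timing: 72 h treatment at 37 °C / Signal: CTG luminescence / Benchmarks: 32 DMSO-only cell-control wells (high), 32 MePR drug-control wells (low) per plate / Plate: collagen-coated 384-well format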
Background: ATP-based viability assays read luminescence as a measure of living cells.

Assay [5] in a line: H69AR cell proliferation blockers – human, duplicate replicates, primary screen (AID 580;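 active means viability at or under a set limit in both replicates, limit being median viability minus 3 SD, cut at about 48% in these data, passing the limit was not always enough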;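 further: 100% = mean luminescence of untreated wells and 0% = no signal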). The note with it: H69AR lung tumor cells viability, ATP luminescence, 72 h; at 10 µM; stronger effect = lower value.
Assay [6] in a line: MRP1 drug-resistance reversers in H69AR cells – cell-based, doxorubicin co-treatment, pilot screen (AID 601;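 active means viability loss from added drug above about 55%, and viability with drug at most 40%, in both replicates, limit read from the data, passing the limit was not always enough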). The note with it: CellTiter-Glo, 72 h, at 10 µM; for differential viability (reversal): stronger effect = higher value.
The nature of assay [7]: yeast transport mutant growth inhibition pilot in 384-well plates, post-Golgi transport modulator project (AID 636; in the data active means inhibition above about 31%). Particulars: absorbance 615 nm, about 18 h, stronger effect = higher value.
Assay [8] in a line: growth suppression of yeast trafficking mutant, preliminary HTS, modulators of trafficking downstream of Golgi apparatus project, 1536-format plate, OD 615 nm (AID 637). The note with it: yeast transport mutant growth, absorbance 615 nm, 18 h; stronger effect = higher value.
Setting [9] is: H69AR cells + 2 uM doxorubicin, measured here: viability with 2 uM doxorubicin, stronger effect = lower value.
[10] abbreviates: H69AR cells, compound alone cytotoxicity.

Calls of active or inactive are those of the source. Unless noted, no stated cut-off is given here; in the data, active means inhibition above about 30%; inactive means the rest.

Chain of Receptor tyrosine-protein kinase erbB-2 (Homo sapiens) (P04626 whole entry, looked up): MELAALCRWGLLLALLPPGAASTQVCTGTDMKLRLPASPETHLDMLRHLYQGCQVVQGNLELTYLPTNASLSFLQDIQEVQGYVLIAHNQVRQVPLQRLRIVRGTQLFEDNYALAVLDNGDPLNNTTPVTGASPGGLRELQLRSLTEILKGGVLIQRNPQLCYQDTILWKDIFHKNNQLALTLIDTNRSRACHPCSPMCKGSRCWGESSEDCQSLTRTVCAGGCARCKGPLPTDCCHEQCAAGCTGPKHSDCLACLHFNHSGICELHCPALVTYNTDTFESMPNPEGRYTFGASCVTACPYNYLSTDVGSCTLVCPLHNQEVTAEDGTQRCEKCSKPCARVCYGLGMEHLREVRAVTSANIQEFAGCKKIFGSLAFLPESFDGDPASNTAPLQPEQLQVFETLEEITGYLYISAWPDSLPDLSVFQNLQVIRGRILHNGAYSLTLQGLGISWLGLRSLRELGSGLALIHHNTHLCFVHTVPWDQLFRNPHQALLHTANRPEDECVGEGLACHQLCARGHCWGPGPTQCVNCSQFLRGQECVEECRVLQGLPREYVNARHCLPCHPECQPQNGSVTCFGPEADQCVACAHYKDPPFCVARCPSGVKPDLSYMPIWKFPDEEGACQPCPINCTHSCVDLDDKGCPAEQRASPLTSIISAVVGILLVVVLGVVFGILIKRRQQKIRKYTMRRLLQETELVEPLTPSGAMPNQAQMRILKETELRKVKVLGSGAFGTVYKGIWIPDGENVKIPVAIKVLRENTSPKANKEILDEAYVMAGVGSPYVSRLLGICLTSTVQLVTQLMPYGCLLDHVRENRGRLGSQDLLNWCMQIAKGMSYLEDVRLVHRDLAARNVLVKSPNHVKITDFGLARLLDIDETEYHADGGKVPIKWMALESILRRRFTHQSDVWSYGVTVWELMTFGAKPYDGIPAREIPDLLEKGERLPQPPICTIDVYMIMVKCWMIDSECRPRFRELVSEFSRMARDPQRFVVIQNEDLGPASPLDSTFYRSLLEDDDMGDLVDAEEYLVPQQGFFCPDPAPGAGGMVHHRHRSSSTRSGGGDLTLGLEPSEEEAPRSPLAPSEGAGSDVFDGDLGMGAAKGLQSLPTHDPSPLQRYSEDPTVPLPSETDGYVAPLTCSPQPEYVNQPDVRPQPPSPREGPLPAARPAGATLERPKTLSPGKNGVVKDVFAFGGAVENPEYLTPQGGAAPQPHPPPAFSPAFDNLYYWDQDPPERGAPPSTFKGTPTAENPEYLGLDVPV

What is called viability is a read-out of living cells in per cent, often relative to untreated cells. The term inhibition denotes the relative decrease from the control value, in per cent. For `CC1CN(C2CCCCC2)c2nc3c(c(=O)[nH]c(=O)n3C)n2C1` (stereo not given), the viability in assay [1] was 90.5%; in assay [3], 90.5% (inactive); in assay [4], 86.1% (inactive); in assay [5] it was 82.2% (inactive); in assay [6] (setting [9]) it was 84.4%; in assay [6] (setting [10]), 82.2%. In assay [2], the Her2 level is 95% (inactive). For the same compound, the differential viability (reversal) in assay [6] (H69AR cells + 2 uM doxorubicin) was -2.19% (inactive). Also, the inhibition in assay [7] is -1.95% (inactive); in assay [8] it was 7.3% (inactive).
With `CCCOC(=O)/C(C(N)=NCc1ccccc1)=C(\O)OCCC`, the viability in assay [1] is 82%; in assay [3] it was 82% (inactive); in assay [4] it was 82.6% (inactive); in assay [5], 88.8% (inactive); in assay [6] (setting [9]), 93.4%; in assay [6] (setting [10]) it was 88.8%. Further, the Her2 level in assay [2] is 95% (inactive). The differential viability (reversal) in assay [6] (H69AR cells + 2 uM doxorubicin) was -4.66% (inactive). In addition, the inhibition in assay [7] was 1.3% (inactive); in assay [8], -2.79% (inactive).
Consider `O=C(CC(Cc1ccccc1)C(=O)O)NCCc1ccc2c(c1)OCO2` (stereo not given), for which the viability in assay [1] was 90.5%; in assay [3], 90.5% (inactive); in assay [4], 92% (inactive); in assay [5], 100% (inactive); in assay [6] (setting [9]), 80.8%; in assay [6] (setting [10]), 100%. The Her2 level in assay [2] is 122% (inactive). For the same compound, the differential viability (reversal) in assay [6] (H69AR cells + 2 uM doxorubicin) is 19.3% (inactive). Moreover, the inhibition in assay [7] was -3.82% (inactive); in assay [8] it was -7.17% (inactive).
In the case of `O=C(O)CCC(=O)Nc1nc(-c2ccccc2)cs1`, the viability is 92% in assay [1]; 92% (inactive) in assay [3]; 98.5% (inactive) in assay [4]; 91.3% (inactive) in assay [5]; 96.1% in assay [6] (setting [9]); 91.3% in assay [6] (setting [10]). In addition, the Her2 level in assay [2] is 84.5% (inactive). In addition, the differential viability (reversal) in assay [6] (H69AR cells + 2 uM doxorubicin) was -4.88% (inactive). Moreover, the values for the inhibition in assay [7] and in assay [8] were -6.4% (inactive) and -1.48% (inactive), respectively.
On to `COc1ccccc1C(O)P(=O)(OC(C)C)c1ccc(N(C)C)cc1` (stereo not given), for which the viability was 101% in assay [1]; 101% (inactive) in assay [3]; 104% (inactive) in assay [4]; 98.1% (inactive) in assay [5]; 86.5% in assay [6] (setting [9]); 98.1% in assay [6] (setting [10]). Further, the Her2 level in assay [2] is 120% (inactive). Further, in assay [6] (H69AR cells + 2 uM doxorubicin), the differential viability (reversal) is 11.6% (inactive). Further, the values for the inhibition in assay [7] and in assay [8] were -6.53% (inactive) and -5% (inactive), respectively.
With `O=C(c1ccccc1)N1CCN(CC2CC=CCC2)CC1` (stereo not given), the viability in assay [1] is 82.5%; in assay [3] it was 82.5% (inactive); in assay [4], 102% (inactive); in assay [5], 96.1% (inactive); in assay [6] (setting [9]), 93.5%; in assay [6] (setting [10]) it was 96.1%. Besides, the Her2 level in assay [2] is 79% (inactive). In addition, in assay [6] (H69AR cells + 2 uM doxorubicin), the differential viability (reversal) is 2.54% (inactive). Besides, the inhibition in assay [7] is -6.05% (inactive); in assay [8] it was 2.5% (inactive).
As to `N#Cc1cnn(Cc2ccc(Cl)cc2)c1N`, the viability in assay [1] is 92%; in assay [3], 92% (inactive); in assay [4], 92.7% (inactive); in assay [5] it was 95.4% (inactive); in assay [6] (setting [9]), 84.9%; in assay [6] (setting [10]), 95.4%. In addition, the Her2 level in assay [2] is 97.5% (inactive). In assay [6] (H69AR cells + 2 uM doxorubicin), the differential viability (reversal) is 10.4% (inactive). The inhibition in assay [7] is -7.03% (inactive); in assay [8], -7.21% (inactive).
As to `COc1cc(C2c3c(n[nH]c3C)C(=O)N2c2ccc(C)cc2)ccc1O` (stereo not given), the viability in assay [1] was 113%; in assay [3], 113% (inactive); in assay [4], 88.9% (inactive); in assay [5], 101% (inactive); in assay [6] (setting [9]) it was 97%; in assay [6] (setting [10]), 101%. Besides, in assay [2], the Her2 level is 73% (inactive). Also, the differential viability (reversal) in assay [6] (H69AR cells + 2 uM doxorubicin) was 3.7% (inactive). The inhibition was -3.87% (inactive) in assay [7] and -2.3% (inactive) in assay [8].
For `O=C(NCc1ccco1)Nc1ccc2nsnc2c1`, the viability is 104% in assay [1]; 104% (inactive) in assay [3]; 51.5% (inactive) in assay [4]; 22% (active) in assay [5]; 23.2% in assay [6] (setting [9]); 22% in assay [6] (setting [10]). Also, in assay [2], the Her2 level is 114% (inactive). The differential viability (reversal) in assay [6] (H69AR cells + 2 uM doxorubicin) is -1.17% (inactive). Also, the inhibition is -3.6% (inactive) in assay [7] and -6.45% (inactive) in assay [8].
Take `CCN(CC)C(=O)c1ccc(NS(=O)(=O)c2ccccc2)cc1`: the viability is 89.5% in assay [1]; 89.5% (inactive) in assay [3]; 111% (inactive) in assay [4]; 86.1% (inactive) in assay [5]; 87.3% in assay [6] (setting [9]); 86.1% in assay [6] (setting [10]). Also, the Her2 level in assay [2] was 130% (inactive). In addition, the differential viability (reversal) in assay [6] (H69AR cells + 2 uM doxorubicin) was -1.12% (inactive). Further, the figures for the inhibition in assay [7] and in assay [8] were -1.32% (inactive) and -3.44% (inactive), respectively.
As to `Cc1ccc(S(=O)(=O)CCC(=O)Nc2ccc3c(c2)OCO3)cc1`, the viability in assay [1] was 96.5%; in assay [3], 96.5% (inactive); in assay [4], 92.5% (inactive); in assay [5] it was 81.3% (inactive); in assay [6] (setting [9]) it was 92.1%; in assay [6] (setting [10]) it was 81.3%. Besides, the Her2 level in assay [2] is 84.5% (inactive). In addition, in assay [6] (H69AR cells + 2 uM doxorubicin), the differential viability (reversal) is -10.8% (inactive). The inhibition in assay [7] is 0.95% (inactive); in assay [8], -2.22% (inactive).
Consider `CC(C)(C)NC(=O)C(c1ccco1)N(C(=O)Cn1nnc(-c2ccc(F)cc2)n1)c1ccccc1` (stereo not given), for which the viability in assay [1] is 89.5%; in assay [3] it was 89.5% (inactive); in assay [4] it was 101% (inactive); in assay [5] it was 102% (inactive); in assay [6] (setting [9]), 98.4%; in assay [6] (setting [10]), 102%. Also, in assay [2], the Her2 level is 80% (inactive). Further, the differential viability (reversal) in assay [6] (H69AR cells + 2 uM doxorubicin) was 3.25% (inactive). The inhibition was -0.92% (inactive) in assay [7] and 0% (inactive) in assay [8].
For the compound `COCCN1CN(S(=O)(=O)c2ccccc2)c2nc3ccccc3nc21`, the viability is 101% in assay [1]; 101% (inactive) in assay [3]; 109% (inactive) in assay [4]; 98% (inactive) in assay [5]; 101% in assay [6] (setting [9]); 98% in assay [6] (setting [10]). Besides, in assay [2], the Her2 level is 93.5% (inactive). The differential viability (reversal) in assay [6] (H69AR cells + 2 uM doxorubicin) is -2.97% (inactive). Besides, the inhibition in assay [7] was -3.95% (inactive); in assay [8], 13.6% (inactive).
For the compound `COC(=O)C1C(=O)C2=C(CC1C)NC(=O)CC2c1ccccc1` (stereo not given), the viability is 102% in assay [1]; 102% (inactive) in assay [3]; 91.7% (inactive) in assay [4]; 103% (inactive) in assay [5]; 87.9% in assay [6] (setting [9]); 103% in assay [6] (setting [10]). Further, the Her2 level in assay [2] was 97% (inactive). In assay [6] (H69AR cells + 2 uM doxorubicin), the differential viability (reversal) is 15.2% (inactive). In addition, the inhibition in assay [7] was -3.55% (inactive); in assay [8], 5.33% (inactive).
On to `CC(C)COc1ccc(C(=O)OCCN2CCOCC2)cc1`, for which the viability in assay [1] is 98.5%; in assay [3], 98.5% (inactive); in assay [4], 118% (inactive); in assay [5], 98.2% (inactive); in assay [6] (setting [9]), 95.3%; in assay [6] (setting [10]), 98.2%. Besides, the Her2 level in assay [2] was 101% (inactive). For the same compound, the differential viability (reversal) in assay [6] (H69AR cells + 2 uM doxorubicin) is 2.9% (inactive). Besides, the inhibition in assay [7] is -2.86% (inactive); in assay [8], -3.65% (inactive).
As for `CSc1ccccc1C(=O)NC1CC2CCC1C2` (stereo not given), the viability in assay [1] was 102%; in assay [3], 102% (inactive); in assay [4] it was 92.9% (inactive); in assay [5], 94.8% (inactive); in assay [6] (setting [9]), 87.2%; in assay [6] (setting [10]), 94.8%. In addition, in assay [2], the Her2 level is 89.5% (inactive). For the same compound, in assay [6] (H69AR cells + 2 uM doxorubicin), the differential viability (reversal) is 7.59% (inactive). Moreover, the values for the inhibition in assay [7] and in assay [8] were -5.33% (inactive) and 5.65% (inactive), respectively.

The values are drawn from PubChem BioAssay.
